Values after ≈ are worked out from the molar mass of the structure shown. Values belong to the compound of their own block, whether it stands above or below them. Active and inactive are the calls of the source. No cut-off for these calls is given here.
Legend:
[1] = target: T1, Coagulation factor XI (Homo sapiens, UniProt P03951); assay: Inhibition of human coagulation factor 11a using p-nitroaniline as substrate assessed as substrate hydrolysis by spectrophotometry
Procedure, shortened: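 Human enzyme Ki, averaged over multiple determinations (n = 2).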

[2] = test system: Plasma; assay: Anticoagulant activity in healthy human plasma assessed as concentration required to cause two fold prolongation of activated partial thromboplastin time; assay type: functional
[3] = Half life in human liver microsomes; assay type: ADME
[4] = Solubility in 50 mM pH 6.5 phosphate buffer using amorphous form of compound; assay type: physicochemical
[5] = test system: Plasma; assay: Anticoagulant activity in rabbit plasma assessed as prolongation of thrombin time at 100 uM; assay type: functional, cell-free; settings: Oryctolagus cuniculus
[6] = test system: Oryctolagus cuniculus; assay: Antithrombotic activity in iv dosed rabbit model of electrically induced carotid arterial thrombosis assessed as increase in integrated blood flow of the injured artery; assay type: functional, organism-based
[7] = test system: Plasma; assay: Anticoagulant activity in rabbit plasma assessed as prolongation of prothrombin time at 100 uM; assay type: functional, cell-free; settings: Oryctolagus cuniculus
[8] = test system: Oryctolagus cuniculus; assay: Antithrombotic activity in iv dosed rabbit model of electrically induced carotid arterial thrombosis assessed as reduction in thrombus formation; assay type: functional, organism-based
[9] = Half life in rat at 1 mg/kg, iv; assay type: ADME, organism-based; settings: in vivo
[10] = Half life in rabbit at 1 mg/kg, iv; assay type: ADME, organism-based, Oryctolagus cuniculus; settings: in vivo
Procedure, shortened: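 Rabbits given a single IV dose of 1 mg/kg of the HCl salt in 10% DMAc/90% D5W (5% dextrose in water), with half-life taken from the plasma PK profile.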

[11] = Half life in cynomolgus monkey at 1 mg/kg, iv; assay type: ADME, organism-based, Macaca fascicularis; settings: in vivo
[12] = Half life in dog at 1 mg/kg, iv; assay type: ADME, organism-based, Canis lupus familiaris; settings: in vivo
Procedure, shortened: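 Dogs dosed IV at 1 mg/kg with the HCl salt in 10% DMAc/10% ethanol/10% propylene glycol/70% water, with half-life from the pharmacokinetic profile.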

[13] = Inhibition of rabbit coagulation factor 11a using p-nitroaniline as substrate assessed as substrate hydrolysis at 37 degC by spectrophotometry; set-up: species or system Oryctolagus cuniculus
[14] = Inhibition of chymotrypsin (unknown origin); set-up: species or system Homo sapiens
Procedure, shortened: (§1)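 Ki against each human enzyme, averaged from duplicate IC50 determinations.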

[15] = target: Kallikrein-1 (Homo sapiens, UniProt P06870); assay: Inhibition of tissue kallikrein (unknown origin); procedure, shortened: as §1
[16] = target: Plasma kallikrein (Homo sapiens, UniProt P03952); assay: Inhibition of plasma kallikrein (unknown origin); procedure, shortened: as §1
[17] = test system: Plasma; assay: Anticoagulant activity in rat plasma assessed as concentration required to cause 1.5 fold prolongation of activated partial thromboplastin time
[18] = Unbound fraction in rat plasma; assay type: ADME, cell-free
[19] = target: Coagulation factor X (Homo sapiens, UniProt P00742); assay: Inhibition of coagulation factor 10a (unknown origin); procedure, shortened: as §1
[20] = test system: Plasma; assay: Anticoagulant activity in cynomolgus monkey plasma assessed as concentration required to cause 1.5 fold prolongation of activated partial thromboplastin time
[21] = test system: Plasma; assay: Anticoagulant activity in dog plasma assessed as concentration required to cause 1.5 fold prolongation of activated partial thromboplastin time
[22] = organism: Oryctolagus cuniculus; assay: Toxicity in rabbit cuticle bleeding time model assessed as prologation of bleeding time at 100 uM; assay type: organism-based; settings: in vivo
[23] = target: Prothrombin (Homo sapiens, UniProt P00734); assay: Inhibition of thrombin (unknown origin); procedure, shortened: as §1
[24] = target: Urokinase-type plasminogen activator (Homo sapiens, UniProt P00749); assay: Inhibition of urokinase (unknown origin); procedure, shortened: as §1
[25] = target: Trypsin (Homo sapiens, UniProt P07477+P07478+P35030); assay: Inhibition of trypsin (unknown origin); assay type: protein assay; procedure, shortened: as §1
[26] = target: T2, Coagulation factor VII (Homo sapiens, UniProt P08709); assay: Inhibition of coagulation factor 7a (unknown origin); procedure, shortened: as §1
T2 sequence (P08709 whole entry): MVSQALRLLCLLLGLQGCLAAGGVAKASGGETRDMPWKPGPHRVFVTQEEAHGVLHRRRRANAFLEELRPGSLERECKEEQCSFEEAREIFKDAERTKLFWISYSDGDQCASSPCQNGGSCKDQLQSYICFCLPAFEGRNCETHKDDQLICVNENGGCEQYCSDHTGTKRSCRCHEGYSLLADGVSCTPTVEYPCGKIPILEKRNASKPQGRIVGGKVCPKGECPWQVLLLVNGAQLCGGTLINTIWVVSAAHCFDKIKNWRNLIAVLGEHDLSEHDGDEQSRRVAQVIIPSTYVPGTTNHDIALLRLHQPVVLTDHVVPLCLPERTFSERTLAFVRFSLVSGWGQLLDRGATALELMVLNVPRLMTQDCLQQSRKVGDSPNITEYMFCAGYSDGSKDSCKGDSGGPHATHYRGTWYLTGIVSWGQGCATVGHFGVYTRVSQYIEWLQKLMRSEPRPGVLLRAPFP

[27] = test system: Plasma; assay: Anticoagulant activity in rabbit plasma assessed as concentration required to cause 1.5 fold prolongation of activated partial thromboplastin time
[28] = Unbound fraction in rabbit plasma; assay type: ADME, cell-free, Oryctolagus cuniculus
[29] = Unbound fraction in dog plasma; assay type: ADME, cell-free, Canis lupus familiaris
[30] = target: Coagulation factor IX (Homo sapiens, UniProt P00740); assay: Inhibition of coagulation factor 9a (unknown origin); procedure, shortened: as §1
[31] = target: Tissue-type plasminogen activator (Homo sapiens, UniProt P00750); assay: Inhibition of tPA (unknown origin); procedure, shortened: as §1
[32] = Unbound fraction in cynomolgus monkey plasma; assay type: ADME, cell-free, Macaca fascicularis
[33] = target: Vitamin K-dependent protein C (Homo sapiens, UniProt P04070); assay: Inhibition of APC (unknown origin); procedure, shortened: as §1
[34] = target: T1, Coagulation factor XI; assay: Inhibition of human coagulation factor 11a using p-nitroaniline as substrate assessed as substrate hydrolysis at 37 degC by spectrophotometry
[35] = test system: Plasma; assay: Anticoagulant activity in rabbit plasma assessed as prolongation of activated partial thromboplastin time at 100 uM; assay type: functional, Oryctolagus cuniculus
[36] = Unbound fraction in human plasma; assay type: ADME, cell-free
[37] = target: T3, Coagulation factor XII (Homo sapiens, UniProt P00748); assay: Inhibition of coagulation factor 12a (unknown origin); procedure, shortened: as §1
T3 sequence (P00748 whole entry): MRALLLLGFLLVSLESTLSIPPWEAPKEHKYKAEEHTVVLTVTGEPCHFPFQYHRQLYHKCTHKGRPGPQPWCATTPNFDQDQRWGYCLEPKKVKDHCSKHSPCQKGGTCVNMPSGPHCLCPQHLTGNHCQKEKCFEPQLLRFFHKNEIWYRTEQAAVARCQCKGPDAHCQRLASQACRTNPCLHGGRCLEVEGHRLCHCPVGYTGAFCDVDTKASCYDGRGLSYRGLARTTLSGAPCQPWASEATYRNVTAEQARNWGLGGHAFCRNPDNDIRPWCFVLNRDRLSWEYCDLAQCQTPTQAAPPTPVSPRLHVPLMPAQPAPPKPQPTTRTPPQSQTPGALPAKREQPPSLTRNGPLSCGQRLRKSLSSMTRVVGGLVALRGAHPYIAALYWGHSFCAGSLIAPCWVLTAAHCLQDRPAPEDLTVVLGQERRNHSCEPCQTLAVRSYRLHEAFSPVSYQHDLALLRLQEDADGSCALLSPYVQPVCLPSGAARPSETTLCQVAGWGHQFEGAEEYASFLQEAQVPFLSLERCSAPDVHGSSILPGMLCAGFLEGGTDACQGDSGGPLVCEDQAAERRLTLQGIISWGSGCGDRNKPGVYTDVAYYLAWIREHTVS

T1 sequence (P03951 19-387 limits assumed): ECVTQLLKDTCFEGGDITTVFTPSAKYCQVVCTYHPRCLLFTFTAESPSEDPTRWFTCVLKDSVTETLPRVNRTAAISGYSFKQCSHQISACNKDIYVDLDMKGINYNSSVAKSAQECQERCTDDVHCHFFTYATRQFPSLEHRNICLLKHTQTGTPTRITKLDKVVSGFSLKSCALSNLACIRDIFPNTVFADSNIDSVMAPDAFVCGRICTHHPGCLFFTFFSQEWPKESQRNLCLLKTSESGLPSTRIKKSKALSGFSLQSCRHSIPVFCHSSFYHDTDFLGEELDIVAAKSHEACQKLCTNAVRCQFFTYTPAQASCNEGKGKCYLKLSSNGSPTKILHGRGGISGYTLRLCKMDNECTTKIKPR
T1 sequence (P03951 388-625 limits assumed): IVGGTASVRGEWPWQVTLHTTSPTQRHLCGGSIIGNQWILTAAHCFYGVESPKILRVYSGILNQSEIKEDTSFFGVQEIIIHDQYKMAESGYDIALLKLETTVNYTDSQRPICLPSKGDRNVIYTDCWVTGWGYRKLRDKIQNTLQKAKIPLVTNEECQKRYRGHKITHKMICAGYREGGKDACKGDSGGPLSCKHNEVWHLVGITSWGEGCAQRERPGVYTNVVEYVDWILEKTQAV
Sequence of Kallikrein-1 (P06870 whole entry): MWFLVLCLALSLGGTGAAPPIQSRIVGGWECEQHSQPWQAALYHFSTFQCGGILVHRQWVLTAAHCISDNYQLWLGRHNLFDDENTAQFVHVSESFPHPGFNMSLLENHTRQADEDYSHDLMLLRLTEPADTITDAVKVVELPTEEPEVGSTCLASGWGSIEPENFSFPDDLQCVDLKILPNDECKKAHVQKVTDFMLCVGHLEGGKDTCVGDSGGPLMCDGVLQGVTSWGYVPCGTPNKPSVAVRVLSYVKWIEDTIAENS
Sequence of Vitamin K-dependent protein C (P04070 43-197 limits assumed): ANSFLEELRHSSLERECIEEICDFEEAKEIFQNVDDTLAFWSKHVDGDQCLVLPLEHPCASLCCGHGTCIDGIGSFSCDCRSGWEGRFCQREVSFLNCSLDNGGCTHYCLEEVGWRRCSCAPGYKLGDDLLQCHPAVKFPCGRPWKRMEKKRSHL
Sequence of Vitamin K-dependent protein C (P04070 212-461 limits assumed): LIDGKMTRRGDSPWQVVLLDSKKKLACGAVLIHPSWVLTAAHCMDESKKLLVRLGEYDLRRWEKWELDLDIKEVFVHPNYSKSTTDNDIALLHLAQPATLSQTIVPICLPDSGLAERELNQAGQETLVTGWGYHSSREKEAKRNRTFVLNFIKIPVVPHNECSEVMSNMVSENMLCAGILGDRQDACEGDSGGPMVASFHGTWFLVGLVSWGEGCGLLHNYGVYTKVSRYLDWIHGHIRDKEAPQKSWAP
Sequence of Coagulation factor X (P00742 41-179 limits assumed): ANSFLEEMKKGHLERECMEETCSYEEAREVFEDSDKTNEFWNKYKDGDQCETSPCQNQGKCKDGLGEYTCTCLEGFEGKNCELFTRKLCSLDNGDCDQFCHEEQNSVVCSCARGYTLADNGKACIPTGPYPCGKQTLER
Sequence of Coagulation factor X (P00742 235-488 limits assumed): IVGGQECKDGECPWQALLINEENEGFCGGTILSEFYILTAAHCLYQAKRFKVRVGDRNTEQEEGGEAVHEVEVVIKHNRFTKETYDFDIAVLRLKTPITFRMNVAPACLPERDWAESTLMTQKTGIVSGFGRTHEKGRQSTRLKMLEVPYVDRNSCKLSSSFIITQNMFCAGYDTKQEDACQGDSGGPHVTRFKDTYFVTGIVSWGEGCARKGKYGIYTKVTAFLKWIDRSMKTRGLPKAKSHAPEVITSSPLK
Sequence of Plasma kallikrein (P03952 20-390 limits assumed): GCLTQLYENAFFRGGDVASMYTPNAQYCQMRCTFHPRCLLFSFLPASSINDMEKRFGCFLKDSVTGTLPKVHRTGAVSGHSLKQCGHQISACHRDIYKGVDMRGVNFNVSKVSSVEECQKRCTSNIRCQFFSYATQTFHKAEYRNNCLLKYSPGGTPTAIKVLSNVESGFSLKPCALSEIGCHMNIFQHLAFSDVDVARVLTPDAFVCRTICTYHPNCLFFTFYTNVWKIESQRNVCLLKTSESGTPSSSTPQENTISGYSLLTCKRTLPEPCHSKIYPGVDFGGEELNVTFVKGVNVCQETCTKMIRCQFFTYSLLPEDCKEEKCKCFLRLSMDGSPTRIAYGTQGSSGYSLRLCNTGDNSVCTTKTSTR
Sequence of Plasma kallikrein (P03952 391-638 limits assumed): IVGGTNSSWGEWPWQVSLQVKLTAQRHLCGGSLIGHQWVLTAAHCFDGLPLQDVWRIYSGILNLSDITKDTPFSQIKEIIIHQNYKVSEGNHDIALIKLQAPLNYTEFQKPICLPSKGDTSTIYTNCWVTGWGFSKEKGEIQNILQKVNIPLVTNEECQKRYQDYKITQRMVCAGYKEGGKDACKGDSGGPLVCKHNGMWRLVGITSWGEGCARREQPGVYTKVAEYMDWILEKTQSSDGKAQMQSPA
Sequence of Coagulation factor IX (P00740 47-191 limits assumed): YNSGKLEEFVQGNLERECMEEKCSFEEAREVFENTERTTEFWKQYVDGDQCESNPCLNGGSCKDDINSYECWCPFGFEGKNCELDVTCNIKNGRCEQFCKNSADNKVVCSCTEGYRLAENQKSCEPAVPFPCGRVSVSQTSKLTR
Sequence of Coagulation factor IX (P00740 227-461 limits assumed): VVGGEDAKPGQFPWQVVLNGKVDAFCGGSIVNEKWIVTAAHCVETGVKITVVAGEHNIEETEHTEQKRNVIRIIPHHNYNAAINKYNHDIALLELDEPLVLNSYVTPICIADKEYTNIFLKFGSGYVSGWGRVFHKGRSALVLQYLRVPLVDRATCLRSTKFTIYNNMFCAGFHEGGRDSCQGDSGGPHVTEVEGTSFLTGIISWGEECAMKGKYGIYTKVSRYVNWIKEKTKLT
Sequence of Tissue-type plasminogen activator (P00750 whole entry): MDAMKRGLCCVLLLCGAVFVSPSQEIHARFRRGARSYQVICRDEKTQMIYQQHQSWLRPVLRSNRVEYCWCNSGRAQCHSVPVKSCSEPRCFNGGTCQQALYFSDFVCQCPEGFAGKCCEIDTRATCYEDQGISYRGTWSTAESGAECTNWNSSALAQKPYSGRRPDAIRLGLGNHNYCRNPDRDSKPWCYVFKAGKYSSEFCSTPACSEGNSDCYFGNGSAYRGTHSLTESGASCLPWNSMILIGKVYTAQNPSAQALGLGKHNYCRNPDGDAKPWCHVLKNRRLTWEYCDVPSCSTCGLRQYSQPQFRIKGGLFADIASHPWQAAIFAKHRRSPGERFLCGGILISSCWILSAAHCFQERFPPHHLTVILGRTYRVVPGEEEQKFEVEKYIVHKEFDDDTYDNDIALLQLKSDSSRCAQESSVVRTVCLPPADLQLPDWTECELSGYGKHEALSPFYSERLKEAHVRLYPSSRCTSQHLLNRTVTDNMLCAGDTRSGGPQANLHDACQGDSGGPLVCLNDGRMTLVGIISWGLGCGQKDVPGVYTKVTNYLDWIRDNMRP

- Ki [1]: 0.4 nM
- half-life [3]: 25 min
- solubility [4]: 44 µg/mL (≈ 67.3 µM)
SMILES: COC(=O)Nc1ccc(-c2nc([C@H](CC(=O)N3CCN(C)CC3)NC(=O)/C=C/c3cc(Cl)ccc3-n3cnnn3)[nH]c2Cl)cc1
- 2aPTT [2]: 3.7 µM

- Ki [1]: 0.32 nM
- half-life [3]: 6.6 min
SMILES: O=C(CCc1cc(Cl)ccc1-n1cnnn1)N[C@@H](Cc1ccccc1)c1nc(-c2ccc3[nH]c(=O)cc(O)c3c2)c(Cl)[nH]1
- 2aPTT [2]: 7.2 µM

- Ki [1]: 3.7 nM
- half-life [3]: 46 min
- solubility [4]: < 1 µg/mL
SMILES: COC(=O)Nc1ccc(-c2nc([C@H](Cc3ccccc3)NC(=O)/C=C/c3cc(Cl)ccc3-n3cnnn3)[nH]c2Cl)cc1
- 2aPTT [2]: 19 µM

SMILES: CN1CCN(C(=O)C[C@H](NC(=O)/C=C/c2cc(Cl)ccc2-n2cnnn2)c2nc(-c3ccc4[nH]c(=O)cc(O)c4c3)c(Cl)[nH]2)CC1 [listing 1 of 2 here]
- Activity [5]: inactive
- Activity [6]: Dose-dependent effect
- Activity [7]: inactive
- Activity [8]: Dose-dependent effect

- half-life [9]: 66 min
SMILES: CN1CCN(C(=O)C[C@H](NC(=O)/C=C/c2cc(Cl)ccc2-n2cnnn2)c2nc(-c3ccc4[nH]c(=O)cc(O)c4c3)c(Cl)[nH]2)CC1.O=C(O)C(F)(F)F

- Ki [1]: 12 nM
- half-life [3]: 2.2 min
SMILES: Cc1ccc(-n2cnnn2)c(CCC(=O)N[C@@H](Cc2ccccc2)c2nc(-c3ccc4[nH]c(=O)ccc4c3)c(Cl)[nH]2)c1
- 2aPTT [2]: 69 µM

- Ki [1]: 19 nM
- half-life [3]: 48 min
SMILES: O=C(/C=C/c1cc(Cl)ccc1-n1cnnn1)N[C@@H](Cc1ccccc1)c1nc(-c2ccc3c(c2)CCC(=O)N3)c(Cl)[nH]1
- 2aPTT [2]: 60 µM

- Ki [1]: 0.5 nM
- half-life [3]: 10 min
SMILES: Cc1ccc(-n2cnnn2)c(CCC(=O)N[C@@H](Cc2ccccc2)c2nc(-c3ccc4[nH]c(=O)cc(O)c4c3)c(Cl)[nH]2)c1
- 2aPTT [2]: 9.1 µM

- half-life [10]: 66 min
- half-life [11]: 114 min
- half-life [12]: 66 min
SMILES: CN1CCN(C(=O)C[C@H](NC(=O)/C=C/c2cc(Cl)ccc2-n2cnnn2)c2nc(-c3ccc4[nH]c(=O)cc(O)c4c3)c(Cl)[nH]2)CC1.Cl

- Ki [13]: 0.58 nM
- Ki [14]: 400 nM
- Ki [15]: > 30000 nM
- Ki [16]: 7 nM
- fraction unbound [18]: 0.026
- Ki [19]: > 9000 nM
- EC50 [8]: 530 nM
- Ki [23]: 7400 nM
- Ki [1]: 0.04 nM
- Ki [24]: > 1600 nM
- Ki [25]: 6200 nM
- Ki [26]: > 13300 nM
- fraction unbound [28]: 0.07
- fraction unbound [29]: 0.18
- Ki [30]: > 60000 nM
- Ki [31]: 29000 nM
- fraction unbound [32]: 0.08
- Ki [33]: > 54000 nM
- Ki [34]: 0.1 nM
- half-life [3]: > 200 min
- fraction unbound [36]: 0.08
- solubility [4]: 17 µg/mL (≈ 25.6 µM)
- Ki [37]: > 20000 nM
SMILES: CN1CCN(C(=O)C[C@H](NC(=O)/C=C/c2cc(Cl)ccc2-n2cnnn2)c2nc(-c3ccc4[nH]c(=O)cc(O)c4c3)c(Cl)[nH]2)CC1 [listing 2 of 2 here]
- EC1.5 [17]: >20 µM
- EC1.5 [20]: 0.3 µM
- EC1.5 [21]: 0.3 µM
- Activity [22]: Non-toxic
- 2aPTT [2]: 1 µM
- EC1.5 [27]: 1 µM
- fold change (FC) [35]: 3.2

- Ki [1]: 0.18 nM
- half-life [3]: 56 min
SMILES: O=C(/C=C/c1cc(Cl)ccc1-n1cnnn1)N[C@@H](Cc1ccccc1)c1nc(-c2ccc3[nH]c(=O)cc(O)c3c2)c(Cl)[nH]1
- 2aPTT [2]: 11 µM

- Ki [1]: 0.7 nM
- half-life [3]: 6.2 min
- solubility [4]: 1 µg/mL (≈ 1.56 µM)
SMILES: COC(=O)Nc1ccc(-c2nc([C@H](CC(=O)N3CCOCC3)NC(=O)/C=C/c3cc(Cl)ccc3-n3cnnn3)[nH]c2Cl)cc1
- 2aPTT [2]: 7.4 µM

- Ki [1]: 0.3 nM
- half-life [3]: 154 min
- solubility [4]: 1 µg/mL (≈ 1.45 µM)
SMILES: COC(=O)Nc1ccc(-c2nc([C@H](CC(=O)N3CCS(=O)(=O)CC3)NC(=O)/C=C/c3cc(Cl)ccc3-n3cnnn3)[nH]c2Cl)cc1
- 2aPTT [2]: 3.6 µM

- Ki [1]: 0.6 nM
- half-life [3]: 45 min
- solubility [4]: 3 µg/mL (≈ 4.4 µM)
SMILES: COC(=O)Nc1ccc(-c2nc([C@H](CC(=O)N3CCN(C(C)=O)CC3)NC(=O)/C=C/c3cc(Cl)ccc3-n3cnnn3)[nH]c2Cl)cc1
- 2aPTT [2]: 4.6 µM

Source: ChEMBL document CHEMBL3580601, “Discovery of a Potent Parenterally Administered Factor XIa Inhibitor with Hydroxyquinolin-2(1H)-one as the P2' Moiety” (ACS Med Chem Lett, 2015)
